# Data as given in ChEMBL document CHEMBL1268838, “The synthesis and biologic evaluation of anti-platelet and cytotoxic β-nitrostyrenes” (Bioorg Med Chem, 2010).
# What was measured:
# [1] = Antiaggregatory activity in human platelets assessed as inhibition of thrombin-induced platelet aggregation preincubated for 3 mins before thrombin challenge by turbidimetry analysis; format: functional, cell-based
# Outline: (§1)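 Washed platelets from ACD-anticoagulated blood of drug-free healthy volunteers, resuspended at 3 × 10⁸/ml in Tyrode's solution with Ca²⁺ 2 mM, glucose 11.1 mM and BSA 3.5 mg/ml. Platelets were stirred at 1200 rpm and 37 °C for 3 min with DMSO (0.5%, vehicle) or compound, then the inducer was added. Aggregation was read by light-transmission aggregometry. IC50 is the mean of two independent experiments (TPA lines n = 3).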
# HBL-100 [2] = experiment: Cytotoxicity against human HBL100 cells after 72 hrs by MTT assay; format: functional, cell-based; settings: HBL-100, 72 h
# Outline: (§2)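 MDA-MB-231 breast cancer or HBL-100 non-malignant breast epithelial cells: freshly trypsinized cells seeded at 8000 per well, with compound added from DMSO-diluted stock. After 72 h, attached cells were given MTT (0.5 mg/mL, 1 h) and solubilized in DMSO.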
# MDA-MB-231 [3] = experiment: Cytotoxicity against human MDA-MB-231 cells at 20 uM after 72 hrs by MTT assay; format: functional; settings: MDA-MB-231, 72 h
# MDA-MB-231 [4] = experiment: Cytotoxicity against human MDA-MB-231 cells after 72 hrs by MTT assay; format: functional, cell-based; settings: MDA-MB-231, 72 h; outline: as §2
# [5] = Antiaggregatory activity in human platelets assessed as inhibition of collagen-induced platelet aggregation preincubated for 3 mins before collagen challenge by turbidimetry analysis; format: functional, cell-based; outline: as §1
# HBL-100 [6] = experiment: Cytotoxicity against human HBL100 cells at 20 uM after 72 hrs by MTT assay; format: functional; settings: HBL-100, 72 h
Compound,IC50 [1],IC50 (HBL-100 [2]),inhibition at 20 µM (MDA-MB-231 [3]),IC50 (MDA-MB-231 [4]),IC50 [5],inhibition at 20 µM (HBL-100 [6])
COc1cccc(C(=O)Oc2ccc(/C=C/[N+](=O)[O-])cc2OC)c1,2.9 µM,12.1 µM,28.9%,> 20 µM,0.7 µM,
COc1cc(/C=C/[N+](=O)[O-])ccc1OC(=O)c1ccc(F)cc1,0.9 µM,> 20 µM,,9.8 µM,0.8 µM,25.1%
COc1cc(/C=C/[N+](=O)[O-])ccc1OC(=O)c1ccc(Cl)cc1,1.5 µM,> 20 µM,33.2%,> 20 µM,0.7 µM,7.3%
COc1cc(/C=C/[N+](=O)[O-])ccc1OC(=O)c1ccc(Br)cc1,1.2 µM,> 20 µM,9.1%,> 20 µM,0.6 µM,6.3%
COc1cc(/C=C/[N+](=O)[O-])ccc1OC(=O)c1ccc(C(F)(F)F)cc1,6.2 µM,> 20 µM,-4.9%,> 20 µM,8.3 µM,-7.3%
COc1cc(/C=C/[N+](=O)[O-])ccc1OC(=O)c1ccc(C)cc1,2.7 µM,> 20 µM,7.9%,> 20 µM,2 µM,8%
COc1ccc(C(=O)Oc2ccc(/C=C/[N+](=O)[O-])cc2OC)cc1,3.5 µM,> 20 µM,,18.1 µM,0.8 µM,22.7%
COc1cc(/C=C/[N+](=O)[O-])ccc1OC(=O)c1cccc(F)c1F,3.3 µM,> 20 µM,25.5%,> 20 µM,1.6 µM,4.1%
COc1cc(/C=C/[N+](=O)[O-])ccc1OC(=O)c1ccc(F)cc1F,3 µM,> 20 µM,18.5%,> 20 µM,2 µM,16%
COc1cc(/C=C/[N+](=O)[O-])ccc1OC(=O)c1ccc(F)c(F)c1,2.9 µM,> 20 µM,22.1%,> 20 µM,1.1 µM,0.5%
COc1cc(/C=C/[N+](=O)[O-])ccc1OC(=O)c1cc(F)cc(F)c1,3.4 µM,> 20 µM,24.7%,> 20 µM,1.4 µM,19%
COc1cc(/C=C/[N+](=O)[O-])ccc1OC(=O)c1ccc(Cl)cc1Cl,0.7 µM,> 20 µM,-0.1%,> 20 µM,0.7 µM,9.9%
COc1cc(/C=C/[N+](=O)[O-])ccc1OC(=O)c1ccc(Cl)c(Cl)c1,1 µM,> 20 µM,9.4%,> 20 µM,1.8 µM,15.2%
Cc1ccc(/C=C/[N+](=O)[O-])cc1,8.9 µM,15 µM,,> 20 µM,5.9 µM,
O=[N+]([O-])/C=C/c1ccc(Cl)cc1,7.5 µM,15.7 µM,36.6%,> 20 µM,3.5 µM,
COc1ccc(/C=C/[N+](=O)[O-])cc1,12.1 µM,13 µM,,16.3 µM,3.5 µM,
O=[N+]([O-])/C=C/c1ccc(O)cc1,45.1 µM,16.3 µM,38.3%,> 20 µM,18.4 µM,
COc1cc(/C=C/[N+](=O)[O-])ccc1O,66.5 µM,,,,16.4 µM,
COc1cc(/C=C/[N+](=O)[O-])ccc1OC(=O)c1ccccc1,2.7 µM,> 20 µM,,13.1 µM,1.1 µM,0%
COc1ccc(/C=C/[N+](=O)[O-])cc1O,28.5 µM,12.8 µM,,18.9 µM,7.2 µM,
COc1ccc(/C=C/[N+](=O)[O-])cc1OC,12.8 µM,,,,7.6 µM,
O=[N+]([O-])/C=C/c1ccc2c(c1)OCO2,14 µM,> 20 µM,,14 µM,7.2 µM,39.2%
O=[N+]([O-])/C=C/c1ccccc1 [(2-NITROVINYL)BENZENE],17.8 µM,,,,4.9 µM,
